Source: ChEMBL document CHEMBL1154352, “Toll-like receptor 7 selective synthetic oligoribonucleotide agonists: synthesis and structure-activity relationship studies” (J Med Chem, 2009)
The source made the active and inactive calls. The rule behind the calls is not given here.

What was measured:
PBMC [1] = assay: Immunomodulatory activity in human PBMC assessed as induction of TNFalpha at 50 ug/ml after 24 hrs; assay type: functional, cell-based
Method in brief: (§1)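 Human PBMCs plated at 5 × 10^6 cells/mL; compounds dissolved in PBS added at various concentrations, 37 °C for 24 h. Supernatant cytokines/chemokines quantified with human Luminex multiplex kit.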

PBMC [2] = assay: Immunomodulatory activity in human PBMC assessed as induction of MCP1 at 50 ug/ml after 24 hrs; assay type: functional, cell-based; method in brief: as §1
PBMC [3] = assay: Immunomodulatory activity in human PBMC assessed as induction of IL6 at 50 ug/ml after 24 hrs; assay type: functional, cell-based; method in brief: as §1
Homo sapiens [4] = species: Homo sapiens; assay: Immunostimulatory activity in human pDC assessed as induction of IFNalpha at 100 ug/ml after 24 hrs; assay type: functional
Method in brief: (§2)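 Human pDCs plated at 1 × 10^6 cells/mL; compounds in PBS added, 37 °C for 24 h; supernatant cytokines/chemokines by human Luminex multiplex kit.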

PBMC [5] = assay: Immunomodulatory activity in human PBMC assessed as induction of MIP1alpha at 50 ug/ml after 24 hrs; assay type: functional, cell-based; method in brief: as §1
Homo sapiens [6] = species: Homo sapiens; assay: Immunostimulatory activity in human mDC assessed as induction of TNFalpha at 100 ug/ml after 24 hrs; assay type: functional
Method in brief: (§3)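 Human mDCs isolated from PBMCs by CD19+ B-cell depletion then BDCA1 positive selection; plated at 1 × 10^6 cells/mL, compounds in PBS, 37 °C for 24 h; supernatant cytokines by human Luminex multiplex. Representative of four independent experiments.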

Homo sapiens [7] = species: Homo sapiens; assay: Immunostimulatory activity in human mDC assessed as induction of IL6 at 100 ug/ml after 24 hrs; assay type: functional; method in brief: as §3
PBMC [8] = assay: Immunomodulatory activity in human PBMC assessed as induction of IL12 at 50 ug/ml after 24 hrs; assay type: functional, cell-based; method in brief: as §1
Homo sapiens [9] = species: Homo sapiens; assay: Immunostimulatory activity in human mDC assessed as induction of IFNalpha at 100 ug/ml after 24 hrs; assay type: functional; method in brief: as §3
Homo sapiens [10] = species: Homo sapiens; assay: Immunostimulatory activity in human pDC assessed as induction of IP10 at 100 ug/ml after 24 hrs; assay type: functional; method in brief: as §2
[11] = target: T1, Toll-like receptor 9 (Mus musculus) (UniProt Q9EQU3); assay: Activation of mouse TLR9 expressed in HEK293 assessed as induction of NF-kappaB activity reporter gene assay; assay type: cell-based
T1 sequence (whole entry): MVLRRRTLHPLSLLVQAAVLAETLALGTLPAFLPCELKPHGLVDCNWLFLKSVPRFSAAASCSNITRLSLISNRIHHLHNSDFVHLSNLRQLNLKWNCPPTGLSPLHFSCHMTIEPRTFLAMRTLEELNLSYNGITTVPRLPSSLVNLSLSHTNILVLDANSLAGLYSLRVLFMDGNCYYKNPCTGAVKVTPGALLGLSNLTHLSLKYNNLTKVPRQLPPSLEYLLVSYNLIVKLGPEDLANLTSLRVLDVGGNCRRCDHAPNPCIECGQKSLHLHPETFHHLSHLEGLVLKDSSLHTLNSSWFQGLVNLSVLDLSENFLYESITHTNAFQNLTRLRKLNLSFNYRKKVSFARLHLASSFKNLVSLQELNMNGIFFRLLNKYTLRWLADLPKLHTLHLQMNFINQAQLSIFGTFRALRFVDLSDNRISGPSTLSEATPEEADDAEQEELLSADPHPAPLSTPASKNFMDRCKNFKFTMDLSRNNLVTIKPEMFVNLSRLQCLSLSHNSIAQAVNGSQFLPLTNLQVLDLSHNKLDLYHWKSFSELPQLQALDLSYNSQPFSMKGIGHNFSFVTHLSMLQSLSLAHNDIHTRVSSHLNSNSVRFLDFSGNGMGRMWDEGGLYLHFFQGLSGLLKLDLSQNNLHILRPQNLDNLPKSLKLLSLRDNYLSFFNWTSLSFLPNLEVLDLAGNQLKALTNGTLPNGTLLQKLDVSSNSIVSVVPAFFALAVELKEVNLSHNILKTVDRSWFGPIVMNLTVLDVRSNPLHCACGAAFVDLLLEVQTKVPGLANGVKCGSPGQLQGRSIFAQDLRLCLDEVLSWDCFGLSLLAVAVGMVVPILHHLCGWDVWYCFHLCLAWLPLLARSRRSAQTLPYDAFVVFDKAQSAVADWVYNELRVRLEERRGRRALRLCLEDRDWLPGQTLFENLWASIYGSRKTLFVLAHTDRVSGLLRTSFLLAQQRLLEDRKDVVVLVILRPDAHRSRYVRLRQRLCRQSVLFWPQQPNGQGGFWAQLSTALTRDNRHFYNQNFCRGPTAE

PBMC [12] = assay: Immunomodulatory activity in human PBMC assessed as induction of IFN-alpha at 100 ug/ml after 24 hrs
PBMC [13] = assay: Immunomodulatory activity in human PBMC assessed as induction of IL12 at 100 ug/ml after 24 hrs; assay type: functional, cell-based; method in brief: as §1
PBMC [14] = assay: Immunomodulatory activity in human PBMC assessed as induction of IP10 at 50 ug/ml after 24 hrs; assay type: functional, cell-based; method in brief: as §1
Mus musculus = assay: Immunomodulatory activity in C57BL/6 mouse assessed as induction of IL12 release at 25 mg/kg, sc after 2 hrs by ELISA; assay type: functional, organism-based; parameters: dose 25 mg/kg
Method in brief: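 Female C57BL/6 wild-type mice, 5–8 weeks old, n=3; compounds given subcutaneously at 10 or 25 mg/kg. Retro-orbital blood at 2 h; serum cytokines by mouse Luminex multiplex or IL-12 ELISA.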

Homo sapiens [15] = species: Homo sapiens; assay: Immunostimulatory activity in human mDC assessed as induction of IP10 at 100 ug/ml after 24 hrs; assay type: functional; method in brief: as §3
[16] = target: Toll-like receptor 3 (Homo sapiens) (UniProt O15455); assay: Activation of human TLR3 expressed in HEK293 assessed as induction of NF-kappaB activity reporter gene assay; assay type: cell-based
PBMC [17] = assay: Immunomodulatory activity in human PBMC assessed as induction of IFNalpha at 50 ug/ml after 24 hrs; assay type: functional, cell-based; method in brief: as §1
PBMC [18] = assay: Immunomodulatory activity in human PBMC assessed as induction of MIP1beta at 50 ug/ml after 24 hrs; assay type: functional, cell-based; method in brief: as §1
Homo sapiens [19] = species: Homo sapiens; assay: Immunostimulatory activity in human mDC assessed as induction of IL12 at 100 ug/ml after 24 hrs; assay type: functional; method in brief: as §3
PBMC [20] = assay: Immunomodulatory activity in human PBMC assessed as induction of IL1-beta at 50 ug/ml after 24 hrs; assay type: functional, cell-based; method in brief: as §1
Homo sapiens [21] = species: Homo sapiens; assay: Immunostimulatory activity in human pDC assessed as induction of IL6 at 100 ug/ml after 24 hrs; assay type: functional; method in brief: as §2

Chain of Toll-like receptor 3 (Homo sapiens) (O15455 whole entry): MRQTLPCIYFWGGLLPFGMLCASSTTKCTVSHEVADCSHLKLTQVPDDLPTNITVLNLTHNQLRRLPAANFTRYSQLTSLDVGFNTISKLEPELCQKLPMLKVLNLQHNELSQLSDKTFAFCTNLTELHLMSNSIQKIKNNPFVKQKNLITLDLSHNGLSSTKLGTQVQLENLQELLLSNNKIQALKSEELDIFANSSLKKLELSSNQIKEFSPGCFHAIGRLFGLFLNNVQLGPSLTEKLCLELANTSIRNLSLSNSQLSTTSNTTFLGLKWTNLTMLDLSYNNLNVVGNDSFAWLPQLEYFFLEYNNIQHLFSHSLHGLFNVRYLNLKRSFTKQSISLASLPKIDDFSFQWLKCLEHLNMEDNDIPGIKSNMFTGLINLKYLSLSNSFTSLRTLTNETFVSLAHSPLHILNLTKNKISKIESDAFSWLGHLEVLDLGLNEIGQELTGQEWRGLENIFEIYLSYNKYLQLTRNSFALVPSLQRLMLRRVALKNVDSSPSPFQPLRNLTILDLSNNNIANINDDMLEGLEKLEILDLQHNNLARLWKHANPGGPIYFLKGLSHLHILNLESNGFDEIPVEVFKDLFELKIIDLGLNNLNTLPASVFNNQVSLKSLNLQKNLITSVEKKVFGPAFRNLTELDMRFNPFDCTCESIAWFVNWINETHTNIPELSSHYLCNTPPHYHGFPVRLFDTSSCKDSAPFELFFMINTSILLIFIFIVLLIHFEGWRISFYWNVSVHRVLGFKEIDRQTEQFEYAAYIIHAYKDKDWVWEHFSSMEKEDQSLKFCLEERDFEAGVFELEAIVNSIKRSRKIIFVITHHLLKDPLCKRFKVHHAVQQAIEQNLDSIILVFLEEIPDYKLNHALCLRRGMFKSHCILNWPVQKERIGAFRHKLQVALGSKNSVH

Activity [11] | Activity [16] | Compound | Activity (PBMC [1]) [pg/mL] | Activity (PBMC [2]) [pg/mL] | Activity (PBMC [3]) [pg/mL] | Activity (Homo sapiens [4]) | Activity (PBMC [5]) [pg/mL] | Activity (Homo sapiens [6]) | Activity (Homo sapiens [7]) | Activity (PBMC [8]) [pg/mL] | Activity (Homo sapiens [9]) | Activity (Homo sapiens [10]) | IFN-alpha (PBMC [12]) [pg/mL] | Activity (PBMC [13]) [pg/mL] | Activity (PBMC [14]) [pg/mL] | Activity (Mus musculus) | Activity (Homo sapiens [15]) | Activity (PBMC [17]) [pg/mL] | Activity (PBMC [18]) [pg/mL] | Activity (Homo sapiens [19]) | other results
inactive | inactive | Nc1ccn([C@@H]2O[C@H](COP(=O)(S)O[C@H]3[C@@H](O)[C@H](n4cnc5c(N)ncnc54)O[C@@H]3CO)[C@@H](OP(=O)(S)OC[C@H]3O[C@@H](n4ccc(=O)[nH]c4=O)[C@H](O)[C@@H]3OP(=O)(S)OC[C@H]3O[C@@H](n4ccc(=O)[nH]c4=O)[C@H](O)[C@@H]3OP(=O)(S)OC[C@H]3O[C@@H](n4ccc5c(=O)[nH]c(N)nc54)[C@H](O)[C@@H]3OP(=O)(S)OC[C@H]3O[C@@H](n4cnc5c(N)ncnc54)[C@H](O)[C@@H]3OP(=O)(S)OC[C@H]3O[C@@H](n4ccc(N)nc4=O)[C@H](O)[C@@H]3OP(=O)(S)OC[C@H]3O[C@@H](n4ccc5c(=O)[nH]c(N)nc54)[C@H](O)[C@@H]3OP(=O)(S)OC[C@H]3O[C@@H](n4cnc5c(N)ncnc54)[C@H](O)[C@@H]3OP(=O)(S)OC[C@H]3O[C@@H](n4ccc(=O)[nH]c4=O)[C@H](O)[C@@H]3OP(=O)(S)OC[C@H]3O[C@@H](n4ccc(=O)[nH]c4=O)[C@H](O)[C@@H]3OP(=O)(S)OCC(O)COP(=O)(S)O[C@H]3[C@@H](O)[C@H](n4ccc(=O)[nH]c4=O)O[C@@H]3COP(=O)(S)O[C@H]3[C@@H](O)[C@H](n4ccc(=O)[nH]c4=O)O[C@@H]3COP(=O)(S)O[C@H]3[C@@H](O)[C@H](n4cnc5c(N)ncnc54)O[C@@H]3COP(=O)(S)O[C@H]3[C@@H](O)[C@H](n4ccc5c(=O)[nH]c(N)nc54)O[C@@H]3COP(=O)(S)O[C@H]3[C@@H](O)[C@H](n4ccc(N)nc4=O)O[C@@H]3COP(=O)(S)O[C@H]3[C@@H](O)[C@H](n4cnc5c(N)ncnc54)O[C@@H]3COP(=O)(S)O[C@H]3[C@@H](O)[C@H](n4ccc5c(=O)[nH]c(N)nc54)O[C@@H]3COP(=O)(S)O[C@H]3[C@@H](O)[C@H](n4ccc(=O)[nH]c4=O)O[C@@H]3COP(=O)(S)O[C@H]3[C@@H](O)[C@H](n4ccc(=O)[nH]c4=O)O[C@@H]3COP(=O)(S)O[C@H]3[C@@H](O)[C@H](n4ccc(N)nc4=O)O[C@@H]3COP(=O)(S)O[C@H]3[C@@H](O)[C@H](n4cnc5c(N)ncnc54)O[C@@H]3CO)[C@H]2O)c(=O)n1 (some centres undefined) | 174 | 49100 | 2380 | Active | 3620 | Active | Active | 360 | Active | Active | 233 | 394 | 199 | Active | Active | 106 | 7330 | Active | Activity (PBMC [20]): 218 pg/mL; Activity (Homo sapiens [21]): Active
inactive | inactive | Nc1ccn([C@@H]2O[C@H](CO[C@H]3[C@@H](O)[C@H](n4cnc5c(N)ncnc54)O[C@@H]3COP(=O)(S)O[C@H]3[C@@H](O)[C@H](n4ccc5c(=O)[nH]c(N)nc54)O[C@@H]3COP(=O)(S)O[C@H]3[C@@H](O)[C@H](n4ccc(=O)[nH]c4=O)O[C@@H]3COP(=O)(S)O[C@H]3[C@@H](O)[C@H](n4cnc5c(N)ncnc54)O[C@@H]3COP(=O)(S)O[C@H]3[C@@H](O)[C@H](n4ccc5c(=O)[nH]c(N)nc54)O[C@@H]3COP(=O)(S)O[C@H]3[C@@H](O)[C@H](n4ccc(=O)[nH]c4=O)O[C@@H]3CO)[C@@H](OP(=O)(S)OC[C@H]3O[C@@H](n4ccc5c(=O)[nH]c(N)nc54)[C@H](O)[C@@H]3OP(=O)(S)OC[C@H]3O[C@@H](n4cnc5c(N)ncnc54)[C@H](O)[C@@H]3OP(=O)(S)OC[C@H]3O[C@@H](n4ccc(=O)[nH]c4=O)[C@H](O)[C@@H]3OP(=O)(S)OC[C@H]3O[C@@H](n4ccc(=O)[nH]c4=O)[C@H](O)[C@@H]3OP(=O)(S)OCC(O)COP(=O)(S)O[C@H]3[C@@H](O)[C@H](n4ccc(=O)[nH]c4=O)O[C@@H]3COP(=O)(S)O[C@H]3[C@@H](O)[C@H](n4ccc(=O)[nH]c4=O)O[C@@H]3COP(=O)(S)O[C@H]3[C@@H](O)[C@H](n4cnc5c(N)ncnc54)O[C@@H]3COP(=O)(S)O[C@H]3[C@@H](O)[C@H](n4ccc5c(=O)[nH]c(N)nc54)O[C@@H]3COP(=O)(S)O[C@H]3[C@@H](O)[C@H](n4ccc(N)nc4=O)O[C@@H]3CO[C@H]3[C@@H](O)[C@H](n4cnc5c(N)ncnc54)O[C@@H]3COP(=O)(S)O[C@H]3[C@@H](O)[C@H](n4ccc5c(=O)[nH]c(N)nc54)O[C@@H]3COP(=O)(S)O[C@H]3[C@@H](O)[C@H](n4ccc(=O)[nH]c4=O)O[C@@H]3COP(=O)(S)O[C@H]3[C@@H](O)[C@H](n4cnc5c(N)ncnc54)O[C@@H]3COP(=O)(S)O[C@H]3[C@@H](O)[C@H](n4ccc5c(=O)[nH]c(N)nc54)O[C@@H]3COP(=O)(S)O[C@H]3[C@@H](O)[C@H](n4ccc(=O)[nH]c4=O)O[C@@H]3CO)[C@H]2O)c(=O)n1 (some centres undefined) | 68 | 56000 | 2760 | Active | 5790 | Active | Active | 434 | Active | Active | 183 | 102 | 155 | Active | Active | 131 | 9960 | Active | Activity (PBMC [20]): 306 pg/mL; Activity (Homo sapiens [21]): Active
